Measured values reported in ChEMBL document CHEMBL4765376, “Discovery of an Orally Available Diazabicyclooctane Inhibitor (ETX0282) of Class A, C, and D Serine β-Lactamases” (J Med Chem, 2020).
Values after ≈ are worked out from the molar mass of the structure shown. Active and inactive are the calls of the source. The rule behind the calls is not given here.

Key:
Escherichia coli [1] = assay: In vivo antibacterial activity against multidrug-resistant Escherichia coli ARC 2687 infected in CD-1 mouse model of neutropenic thigh infection assessed as colony forming unit at 600 mg/kg, sc administered at 6 hrs interval relative to pretreatment; assay type: functional
Method in brief: (§1)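 Female CD-1 mice (20–22 g, 3/arm) made neutropenic with ip cyclophosphamide, 150 mg/kg on day −4 and 100 mg/kg on day −1. Each thigh received an im inoculum of 5.5 × 10^6–1.6 × 10^7 CFU from saline suspension (OD625 0.1, diluted). Dosing began 2 h post-infection, q6h. Oral agents were given in 0.5% HPMC/0.1% Tween 80; meropenem was given sc in water. Thighs were taken at 24 h, homogenized and plated on TSA (35 °C overnight) for CFU counts.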

[2] = Cmax in Sprague-Dawley rat at 11.6 mg/kg, po by LC/MS/MS analysis; assay type: ADME, organism-based; parameters: route oral, dose 11.6 mg/kg; conditions: in vivo
[3] = Drug metabolism assessed as diamine metabolite formation
Escherichia coli [4] = assay: Synergistic antibacterial activity against multidrug-resistant Escherichia coli ARC 2687 infected in CD-1 mouse model of neutropenic thigh infection assessed as reduction in colony forming unit in presence of cefpodoxime at 50 to 100 mg/kg, po administered every 6 hrs interval; assay type: functional; conditions: dose 50-100 mg/kg; method in brief: as §1
[5] = Half-life in Sprague-Dawley rat at 11.6 mg/kg, po by LC/MS/MS analysis; assay type: ADME, organism-based; conditions: in vivo
[6] = Toxicity in rat assessed as adverse effect at 400 to 500 mg/kg, po measured for 14 days; assay type: organism-based; conditions: in vivo, 336 h, dose 400-500 mg/kg, time 14 day
Method in brief: (§2)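 Fourteen-day GLP toxicology study with daily oral administration; NOAEL determined.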

[7] = Toxicity in dog assessed as adverse effect at 400 to 500 mg/kg, po measured for 14 days; assay type: organism-based, Canis lupus familiaris; conditions: in vivo, 336 h, dose 400-500 mg/kg, time 14 day; method in brief: as §2
[8] = Oral bioavailability in Sprague-Dawley rat at 11.6 mg/kg by LC/MS/MS analysis; assay type: ADME, organism-based; conditions: in vivo
Method in brief: (§3)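 Jugular vein-cannulated male Sprague Dawley rats (180–200 g, n = 3/route). Intravenous arm: active acid at 10 mg/kg in 0.9% saline, plasma sampled 0.08–8 h. Oral arm: prodrug at a dose equivalent to 10 mg/kg acid in 25:75 PEG 400/WFI, plasma sampled 0.25–24 h. Levels by LC/MS/MS; F = (AUCpo/AUCiv) × 100.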

Escherichia coli [9] = assay: Synergistic antibacterial activity against multidrug-resistant Escherichia coli ARC 2687 infected in CD-1 mouse model of neutropenic thigh infection assessed as reduction in colony forming unit in presence of cefpodoxime at 10 to 100 mg/kg, po administered every 6 hrs interval; assay type: functional, organism-based; conditions: dose 10-100 mg/kg; method in brief: as §1
[10] = Oral bioavailability in Sprague-Dawley rat at 10 mg/kg by LC/MS/MS analysis; assay type: ADME, organism-based; conditions: in vivo; method in brief: as §3
[11] = AUC in Sprague-Dawley rat at 11.6 mg/kg, po by LC/MS/MS analysis; assay type: ADME, organism-based; parameters: dose 11.6 mg/kg; conditions: in vivo
[12] = Protein binding in Sprague-Dawley rat plasma assessed as fraction unbound at 5 to 100 uM; assay type: ADME, cell-free; conditions: dose 5-100 µM
Method in brief: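 Rat plasma protein binding reported as mean percent unbound across 5–100 μM.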

Klebsiella pneumoniae [13] = assay: Synergistic antibacterial activity against Klebsiella pneumoniae ARC 6082 drug resistant clinical isolates assessed as MIC for cefpodoxime antibacterial activity by CLSI based broth dilution method (Rvb > 64 ug/ml); assay type: functional
Enterobacter cloacae [14] = assay: Synergistic antibacterial activity against Enterobacter cloacae ARC 6049 drug resistant clinical isolates assessed as MIC for cefpodoxime antibacterial activity by CLSI based broth dilution method (Rvb > 64 ug/ml); assay type: functional
Klebsiella oxytoca [15] = assay: Antibacterial activity against Klebsiella oxytoca ARC 5389 carbapenem resistant clinical isolates assessed as reduction in bacterial growth by CLSI based broth dilution method; assay type: functional
Method in brief: (§4)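 Broth microdilution per CLSI in cation-adjusted Mueller–Hinton broth against drug-resistant clinical isolates; MIC read as the lowest concentration preventing bacterial growth.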

[16] = Clearance in Sprague-Dawley rat at 10 mg/kg, iv by LC/MS/MS analysis; assay type: ADME, organism-based; conditions: in vivo
Method in brief: (§5)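 Jugular vein-cannulated male Sprague Dawley rats, 180–200 g, n = 3, given 10 mg/kg iv in 0.9% saline. Formulation pH checked at 4–7. […] Half-life taken from linear regression of the semilog concentration–time plot.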

Escherichia coli [17] = assay: Synergistic antibacterial activity against Escherichia coli ARC 6077 drug resistant clinical isolates assessed as MIC for cefpodoxime antibacterial activity by CLSI based broth dilution method (Rvb > 64 ug/ml); assay type: functional
Escherichia coli [18] = assay: Antibacterial activity against Escherichia coli ARC 6077 drug resistant clinical isolates assessed as reduction in bacterial growth by CLSI based broth dilution method; assay type: functional; method in brief: as §4
Klebsiella pneumoniae [19] = assay: Antibacterial activity against Klebsiella pneumoniae ARC 6107 carbapenem resistant clinical isolates assessed as reduction in bacterial growth by CLSI based broth dilution method; assay type: functional; method in brief: as §4
Enterobacter cloacae [20] = assay: Antibacterial activity against Enterobacter cloacae ARC 6049 drug resistant clinical isolates assessed as reduction in bacterial growth by CLSI based broth dilution method; assay type: functional; method in brief: as §4
Escherichia coli [21] = assay: Synergistic antibacterial activity against Escherichia coli ARC 6078 drug resistant clinical isolates assessed as MIC for cefpodoxime antibacterial activity by CLSI based broth dilution method (Rvb > 64 ug/ml); assay type: functional
Escherichia coli [22] = assay: Antibacterial activity against Escherichia coli ARC 6064 drug resistant clinical isolates assessed as reduction in bacterial growth by CLSI based broth dilution method; assay type: functional; method in brief: as §4
Enterobacter cloacae [23] = assay: Antibacterial activity against Enterobacter cloacae ARC 6055 drug resistant clinical isolates assessed as reduction in bacterial growth by CLSI based broth dilution method; assay type: functional; method in brief: as §4
[24] = Cmax in Sprague-Dawley rat at 10 mg/kg, iv by LC/MS/MS analysis; assay type: ADME, organism-based; parameters: route intravenous, dose 10 mg/kg; conditions: in vivo; method in brief: as §5
Klebsiella pneumoniae [25] = assay: Synergistic antibacterial activity against Klebsiella pneumoniae ARC 6107 carbapenem resistant clinical isolates assessed as MIC for cefpodoxime antibacterial activity by CLSI based broth dilution method (Rvb > 64 ug/ml); assay type: functional
Escherichia coli [26] = assay: Antibacterial activity against Escherichia coli ARC 6078 drug resistant clinical isolates assessed as reduction in bacterial growth by CLSI based broth dilution method; assay type: functional; method in brief: as §4
Escherichia coli [27] = assay: Synergistic antibacterial activity against Escherichia coli ARC 6064 drug resistant clinical isolates assessed as MIC for cefpodoxime antibacterial activity by CLSI based broth dilution method (Rvb > 64 ug/ml); assay type: functional
Klebsiella pneumoniae [28] = assay: Synergistic antibacterial activity against Klebsiella pneumoniae ARC 6098 drug resistant clinical isolates assessed as MIC for cefpodoxime antibacterial activity by CLSI based broth dilution method (Rvb > 64 ug/ml); assay type: functional
Citrobacter freundii [29] = assay: Antibacterial activity against Citrobacter freundii ARC 3518 carbapenem resistant clinical isolates assessed as reduction in bacterial growth by CLSI based broth dilution method; assay type: functional; method in brief: as §4
Klebsiella pneumoniae [30] = assay: Synergistic antibacterial activity against Klebsiella pneumoniae ARC 6088 carbapenem resistant clinical isolates assessed as MIC for cefpodoxime antibacterial activity by CLSI based broth dilution method (Rvb > 64 ug/ml); assay type: functional
[31] = Half-life in Sprague-Dawley rat at 10 mg/kg, iv by LC/MS/MS analysis; assay type: ADME, organism-based; conditions: in vivo; method in brief: as §5
Klebsiella pneumoniae [32] = assay: Antibacterial activity against Klebsiella pneumoniae ARC 6088 carbapenem-resistant clinical isolates assessed as reduction in bacterial growth by CLSI based broth dilution method; assay type: functional; method in brief: as §4
Klebsiella pneumoniae [33] = assay: Antibacterial activity against Klebsiella pneumoniae ARC 6098 drug resistant clinical isolates assessed as reduction in bacterial growth by CLSI based broth dilution method; assay type: functional; method in brief: as §4
Escherichia coli [34] = assay: Antibacterial activity against Escherichia coli ARC 6059 drug resistant clinical isolates assessed as reduction in bacterial growth by CLSI based broth dilution method; assay type: functional; method in brief: as §4
[35] = Inhibition of bacterial TEM-1 assessed as equilibrium constant using nitrocefin as chromogenic substrate by absorbance plate reader analysis
Klebsiella pneumoniae [36] = assay: Antibacterial activity against Klebsiella pneumoniae ARC 6082 drug resistant clinical isolates assessed as reduction in bacterial growth by CLSI based broth dilution method; assay type: functional; method in brief: as §4
Citrobacter freundii [37] = assay: Synergistic antibacterial activity against Citrobacter freundii ARC 3518 carbapenem resistant clinical isolates assessed as MIC for cefpodoxime antibacterial activity by CLSI based broth dilution method (Rvb > 64 ug/ml); assay type: functional
[38] = Drug excretion in Sprague-Dawley rat urine assessed as unchanged drug at 10 mg/kg, iv by LC/MS/MS analysis; assay type: ADME, organism-based; conditions: read-out: Drug excretion
Method in brief: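 Male Sprague Dawley rats, 10 mg/kg iv in 0.9% saline, n = 3. Urine assayed for unchanged parent drug, reported as percent of the administered iv dose.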

Escherichia coli [39] = assay: Antibacterial activity against Escherichia coli ARC 2687 drug resistant clinical isolates assessed as reduction in bacterial growth by CLSI based broth dilution method; assay type: functional; method in brief: as §4
[40] = AUC in Sprague-Dawley rat at 10 mg/kg, iv by LC/MS/MS analysis; assay type: ADME, organism-based; parameters: dose 10 mg/kg; conditions: in vivo; method in brief: as §5
[41] = Volume of distribution at steady state in Sprague-Dawley rat at 10 mg/kg, iv by LC/MS/MS analysis; assay type: ADME, organism-based; conditions: in vivo, read-out: Vdss; method in brief: as §5
Klebsiella oxytoca [42] = assay: Synergistic antibacterial activity against Klebsiella oxytoca ARC 5389 carbapenem resistant clinical isolates assessed as MIC for cefpodoxime antibacterial activity by CLSI based broth dilution method (Rvb > 64 ug/ml); assay type: functional
Enterobacter cloacae [43] = assay: Synergistic antibacterial activity against Enterobacter cloacae ARC 6055 drug resistant clinical isolates assessed as MIC for cefpodoxime antibacterial activity by CLSI based broth dilution method (Rvb > 64 ug/ml); assay type: functional
Escherichia coli [44] = assay: Synergistic antibacterial activity against Escherichia coli ARC 6059 drug resistant clinical isolates assessed as MIC for cefpodoxime antibacterial activity by CLSI based broth dilution method (Rvb > 64 ug/ml); assay type: functional
[45] = Renal clearance in Sprague-Dawley rat at 10 mg/kg, iv by LC/MS/MS analysis; assay type: ADME, organism-based; conditions: in vivo; method in brief: as §5

C[C@@H](O)[C@H]1C(=O)N2C(C(=O)O)=C(S[C@@H]3CN[C@H](C(=O)N(C)C)C3)[C@H](C)[C@H]12 [MEROPENEM]
Activity (Escherichia coli [1]): -1.46 log10CFU/g

CC1=C[C@@H](C(N)=O)N2C[C@@H]1N(O[C@H](F)C(=O)OC(C)C)C2=O
Cmax [2]: 5800 ng/mL | Drug metabolism [3]: Metabolite detected | Activity (Escherichia coli [4]): 1.11 log10CFU/g | half-life [5]: 66 min | Activity [6]: Non-Toxic | Activity [7]: Non-Toxic | bioavailability [8]: 98% | Activity (Escherichia coli [9]): Active | bioavailability [10]: 98% | AUC [11]: 7040 ng·h/mL

CC1=C[C@H](C(N)=O)N2C[C@@H]1N(O[C@H](F)C(=O)O)C2=O
fraction unbound [12]: 91% | MIC (Klebsiella pneumoniae [13]): 0.125 µg/mL | MIC (Enterobacter cloacae [14]): 0.125 µg/mL | MIC (Klebsiella oxytoca [15]): 16 µg/mL (≈ 58.6 µM) | clearance [16]: 23.1 mL/min/kg | MIC (Escherichia coli [17]): 0.125 µg/mL | Drug metabolism [3]: Metabolite detected | MIC (Escherichia coli [18]): 4 µg/mL (≈ 14.6 µM) | MIC (Klebsiella pneumoniae [19]): 4 µg/mL (≈ 14.6 µM) | MIC (Enterobacter cloacae [20]): 1 µg/mL (≈ 3.66 µM) | MIC (Escherichia coli [21]): 0.25 µg/mL | MIC (Escherichia coli [22]): 8 µg/mL (≈ 29.3 µM) | MIC (Enterobacter cloacae [23]): 1 µg/mL (≈ 3.66 µM) | Cmax [24]: 17500 ng/mL | MIC (Klebsiella pneumoniae [25]): 0.25 µg/mL | MIC (Escherichia coli [26]): 0.25 µg/mL (≈ 0.915 µM) | MIC (Escherichia coli [27]): 0.5 µg/mL | MIC (Klebsiella pneumoniae [28]): 0.125 µg/mL | MIC (Citrobacter freundii [29]): 0.25 µg/mL (≈ 0.915 µM) | MIC (Klebsiella pneumoniae [30]): 0.125 µg/mL | half-life [31]: 24 min | MIC (Klebsiella pneumoniae [32]): 16 µg/mL (≈ 58.6 µM) | MIC (Klebsiella pneumoniae [33]): 16 µg/mL (≈ 58.6 µM) | MIC (Escherichia coli [34]): 16 µg/mL (≈ 58.6 µM) | Ki [35]: 0.34 nM | MIC (Klebsiella pneumoniae [36]): 64 µg/mL (≈ 234 µM) | MIC (Citrobacter freundii [37]): 0.13 µg/mL | dose excreted [38]: 60% | MIC (Escherichia coli [39]): 0.5 µg/mL (≈ 1.83 µM) | AUC [40]: 7190 ng·h/mL | Vd [41]: 0.7 L/kg | MIC (Klebsiella oxytoca [42]): 0.5 µg/mL | MIC (Enterobacter cloacae [43]): 0.125 µg/mL | MIC (Escherichia coli [44]): 0.125 µg/mL | CL renal [45]: 13.4 mL/min/kg
